In the library only some 2.5% were active in any assay of this set; here they are far more common.
TRPN1 ag: activates the zebrafish TRPN1 channel | HEK293 zebrafish TRPN1-YFP, Fluo-8 calcium fluorescence; 100% = response to 87 µM carbachol | activation, % at 3 µM | 220,000 compounds, 0.18% hits;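 active = activation above its plate's cutoff, the mean activation of test wells on that plate plus 3 SD, cut at about 19% in these data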;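 also: 0% = DMSO alone and 100% = 87 µM carbachol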
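Assay system: Zebrafish TRPN1-YFP in HEK293 cells | Incubation: Dye loading 1 h at 37 °C, then 30 min room temperature | Measured by: Kinetic Fluo-8 fluorescence, ex 470-495, em 515-575 nm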
CHO parental Ca: signal in parental CHO cells, OX1R antagonist counter-screen; parental CHO-K1, ATP-induced calcium, Fluo-8 fluorescence; inhibition, % at 5.6 µM; 330,000 compounds, 0.63% hits;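 active = inhibition above that plate's mean sample inhibition plus 3 SD, cut at about 26% in these data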;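 also: 0% = ATP-challenged DMSO wells and 100% = DMSO wells without ATP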
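Material: Parental CHO cells | Reagent: ATP | Compound dosing: Single nominal dose of 5.6 µM per compound | Detection: Intracellular calcium via Fluo-8 no-wash fluorescent dye | Read-out: % inhibition of ATP-induced calcium mobilization | Benchmarks: Low control ATP plus DMSO, high control DMSO only | Replicates: Singlicate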
OX1R antag-1: blocks the human orexin 1 receptor; O43613; CHO/OX1R cells, Fluo-8 calcium fluorescence, orexin A; inhibition, % at 5 µM; 330,000 compounds, 0.43% hits;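 active = inhibition above its plate's threshold, mean inhibition of all tested compounds on the plate plus 3 SD, cut at about 37% in these data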;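 also: 0% = orexin A challenge wells and 100% = SB-334867-A antagonist wells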
OX1R antag-2: antagonists of human orexin 1 receptor (OX1R). inhibition, % at 6.6 µM. AID 485270. 330,000 compounds, 1.8% hits. OX1R-expressing cells, FRET antagonist read-out; in the data active = inhibition mostly above about 38%, no sharp cut-off; inactive = mostly below about 40%;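 also: 0% = agonist challenge alone and 100% = reference antagonist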
TRPML3 agonist: agonists of human TRPML3 channel | AID 1448 | activation, % at 3 µM | Q8TDD5 | 220,000 compounds, 0.29% hits | HEK293 TRPML3-YFP, Fluo-8 calcium fluorescence; 100% = the carbachol control signal;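 active = activation above its plate's cutoff, the mean activation of the plate's test wells plus 3 SD, cut at about 12% in these data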;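 also: 0% = DMSO only wells and 100% = carbachol wells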
Target sequence (Q8TDD5 whole entry, looked up): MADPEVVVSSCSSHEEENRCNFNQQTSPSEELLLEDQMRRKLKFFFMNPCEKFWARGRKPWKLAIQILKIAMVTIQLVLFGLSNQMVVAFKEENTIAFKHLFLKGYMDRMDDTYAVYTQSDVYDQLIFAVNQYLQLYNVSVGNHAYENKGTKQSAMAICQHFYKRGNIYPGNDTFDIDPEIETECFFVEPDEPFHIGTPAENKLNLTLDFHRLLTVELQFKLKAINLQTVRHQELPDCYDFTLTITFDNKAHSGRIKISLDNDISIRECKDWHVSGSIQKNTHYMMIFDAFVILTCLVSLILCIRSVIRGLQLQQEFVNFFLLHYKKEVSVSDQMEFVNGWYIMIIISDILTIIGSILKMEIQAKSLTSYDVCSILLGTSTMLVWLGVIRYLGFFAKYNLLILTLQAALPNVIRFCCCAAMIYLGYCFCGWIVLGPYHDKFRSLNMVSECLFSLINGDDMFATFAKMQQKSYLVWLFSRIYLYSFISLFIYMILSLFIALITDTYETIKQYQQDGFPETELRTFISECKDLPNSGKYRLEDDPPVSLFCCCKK
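Test system: TRPML3-YFP stable HEK293 cells. Doses: single point at 3 µM. Incubation: dye loading 1 h 37 °C then 30 min ambient, 125 s read. Signal: Fluo-8 calcium dye fluorescence, ex 470-495, em 515-575 nm. Measure: percent activation from peak-to-basal fluorescence ratio, scaled between DMSO and carbachol.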
* marks the source's active call; other numbers are inactive results; . = no result given; ! = a repeat was not active.

SMILES | TRPN1 ag | CHO parental Ca | OX1R antag-1 | OX1R antag-2 | TRPML3 agonist
Cc1ccccc1-n1c(O)c(/C=N/NC(=O)c2ccncc2)c(=O)[nH]c1=O | 2 | -6 | -24 | 5 | 1
O=C(C[N+]12CCC(CC1)C(OC(=O)c1ccccc1)C2)c1ccc([N+](=O)[O-])cc1 (stereo not drawn) | -1 | 6 | -7 | 70* | 1
Cc1ccccc1N1C(=O)NC(=O)/C(=C/c2ccc(N3CCOCC3)o2)C1=O | 5 | 6 | 1 | 48* | 3
CN1C(=O)C(=Cc2sc(=O)n(-c3ccccc3)c2N2CCCCC2)C(=O)N(C)C1=O | 29* | . | . | . | 9
CN(C)C(=O)Oc1ccc2nnc3ccnn3c2c1 | . | -4 | -6 | 36* | .
Cc1ccc(-c2cc(-c3ccc(C)cc3)[n+](-c3ccc(C(=O)[O-])cc3)c(-c3ccc(C)cc3)c2)cc1 | . | -1 | -14 | 28 | .
O=c1cc(C(F)(F)F)c2cc3c4c(c2o1)CCCN4CCC3 | 11 | 73* | 92* | 29 | 8
c1ccc(-c2cc(-c3ccccc3)[n+](-c3ccccc3)c(-c3ccccc3)c2)cc1 | 7 | 84* | 84* | 31 | -1
O=C(Nc1ccc(Cl)cc1)OC1CN2CCC1CC2 (stereo not drawn) | 4 | 5 | -5 | 9 | 2
Cc1c(N=Nc2c(O)n(C)c(=O)n(C)c2=O)c(=O)n(-c2ccccc2)n1C | 1 | -4 | -14 | 64* | 1
O=C(Nc1cccc(Cl)c1)OC1CN2CCC1CC2 (stereo not drawn) | 7 | 46* | 21 | 57 | 3
O=C(C[N+]12CCC(CC1)C(CO)C2)c1ccc([N+](=O)[O-])cc1 (stereo not drawn) | 2 | -4 | -6 | 59* | 1
N#C/C(N)=C(/N)C#N | . | -6 | -4 | 4 | .
O=C(OCC(=O)c1ccc([N+](=O)[O-])cc1)/C(=C/c1ccc(Cl)cc1)NC(=O)c1ccccc1 | -1 | -15 | -18 | 23 | 1
Cn1ncnc2c(=O)n(C)c(=O)nc1-2 | . | -17 | 8 | 103* | .
Nc1ncc([N+](=O)[O-])s1 | . | -7 | 0 | 36* | .
O=C1NC(=O)N(c2ccc3c(c2)OCO3)C(=O)/C1=C\c1ccc(N2CCCCC2)o1 | 1 | -5 | -4 | 71* | 1
Nc1ccccc1C(=O)OCCOc1ccccc1 | -2 | -13 | -9 | 35 | -1
COC(=O)C1=C(c2cc3ccccc3o2)C[C@@H]2CC[C@H]1N2C(=O)NCc1cccc2ccccc12 | . | -14 | 31 | 69* | .
COC1C(OC(=O)c2ccc(C)[nH]2)C(O)C(Oc2ccc3c(O)c(NC(=O)c4ccc(O)c(CC=C(C)C)c4)c(=O)oc3c2Cl)OC1(C)C (stereo not drawn) | 0 | 32* | 36 | 11 | 0
Cc1cccc(C(=O)Nc2ccc3c(c2)CC2(C(=O)N(C)C(=O)N(C)C2=O)C2CCCN32)c1 (stereo not drawn) | . | -25 | -15 | 6 | .
CC(c1ccccc1)n1cncc1C(=O)N1CCCC1=O (stereo not drawn) | 1 | 1 | 6 | 6 | 0
Cc1ccc(-c2cc(-c3ccc(C)cc3)[n+](-c3ccccc3)c(-c3ccc(C)cc3)c2)cc1 | . | 71* | 91* | 39 | .
COC(=O)C1=C(c2ccc(OC(F)(F)F)cc2)C[C@@H]2CC[C@H]1N2C(=O)N1CCOCC1 | . | 1 | -1 | 1 | .
CN1CCc2cc3c(c4c2C1Cc1ccccc1-4)OCO3 (stereo not drawn) | . | -20 | -26 | 74* | .
SMILES | TRPN1 ag | CHO parental Ca | OX1R antag-1 | OX1R antag-2 | TRPML3 agonist
Cn1nc(-c2ccc(OCC(=O)N3CCN(Cc4ccccc4)CC3)cc2)c2ccccc2c1=O | 7 | 36*! | 9 | 23 | 5
O=C(N=Nc1c(O)[nH]c(=O)[nH]c1=O)C1COc2ccccc2O1 (stereo not drawn) | -1 | 3 | -2 | 2 | 0
CC/C(=C\C=C\[C@@H]1C=C[C@@H]2CCC[C@H]2[C@@H]1C(=O)c1ccc[nH]1)[C@@H]1O[C@@H]([C@@H](C)C(=O)O)CC[C@@H]1C | 16 | 48* | 25 | 10 | 1
CN(C)c1ccc(-[n+]2c(-c3ccccc3)cc(-c3ccccc3)cc2-c2ccccc2)cc1 | 6 | . | . | . | 2
COCCCN=Cc1c(O)[nH]c(=S)[nH]c1=O | 2 | 3 | -3 | 11 | 0
C[n+]1c(-c2ccccc2)c2cc(N)ccc2c2ccc(N)cc21 | . | -2 | -1 | 51* | .
COc1cccc(C(=O)C2CCCN(Cc3cccc4c3OCO4)C2)c1 (stereo not drawn) | -1 | -16 | -32 | 13 | 0
C/C(=N\NC(N)=O)c1c(O)n(C)c(=O)n(C)c1=O | 1 | 35* | -10 | 14 | 1
CC(=O)c1c(C)[nH]c(C(=O)N2CCC3(CC2)OCCO3)c1C | 2 | 3 | -6 | 4 | 1
Cc1ccc(-c2cc(-c3ccccc3)cc(-c3ccccc3)[n+]2-c2ccccc2)cc1 | . | 74* | 71* | 19 | .
Cc1nc2ccccc2c(=O)n1-c1cc([N+](=O)[O-])cc([N+](=O)[O-])c1 | . | -16 | -30 | 74* | .
CC[N+](C)(CC)CCCCOc1ccc2c(c1)C(=O)c1cc(OCCCC[N+](C)(CC)CC)ccc1-2 | -1 | -16 | -1 | 71* | 0
C=C1C(O)[C@@H]2O[C@]3(CC[C@H](/C=C/C(C)[C@@H]4CC(C)=CC5(O[C@H](C[C@@](C)(O)C(=O)O)CCC5O)O4)O3)CC[C@H]2O[C@@H]1C(O)CC(C)[C@H]1OC2(CCCCO2)CCC1C (stereo partly drawn) | . | -10 | 34 | 50* | .
C=CCn1c(O)c(/C(C)=N/N2CCN(C)CC2)c(=O)[nH]c1=O | 2 | -16 | -7 | 5 | 1
COC(=O)C1=C(c2ccccc2OCc2ccccc2)C[C@@H]2CC[C@H]1N2C(=O)NCCc1ccc(F)cc1 | . | -26 | 20 | 15 | .
CCC(=NCc1ccc2c(c1)OCO2)c1c(O)n(C2CCCCC2)c(=O)[nH]c1=O | -1 | 26* | -17 | 13 | -1
C=CC[C@@H](CC/C=C/C=C/CC/C=C\[C@@H]1CSC([C@@H]2C[C@@H]2C)=N1)OC | . | -24 | -12 | 5 | .
CN(C)C(=O)Oc1ccc(OC(=O)N(C)C)cc1 | 2 | 0 | -5 | 2 | 1
CC1CCN(c2cc(Br)c([N+](=O)[O-])cc2F)CC1 | 0 | -4 | -8 | 6 | 1
CN1/C(=C\C=C2C(=O)NC(=S)NC2=O)C(C)(C)c2ccccc21 | 57* | . | . | . | 31*
CCOc1ccc(-c2c(C)n(-c3ccc(OCC)cc3)c3[n+]2CCCCC3)cc1 | 2 | 40* | -2 | 26 | 0

Assay outcomes (PubChem BioAssay)
